In experiment [1] the target is Angiopoietin-1 receptor (Homo sapiens) (UniProt Q02763). Description: Inhibition of human recombinant Tie2 at 40 nM related to control ULK1.
The target in experiment [2] is Mitogen-activated protein kinase kinase kinase 20 (Homo sapiens) (UniProt Q9NYL2). Description: Inhibition of human recombinant ZAK at 500 nM in presence of ATP by radiometric assay relative to control.
The target in experiment [3] is Serine/threonine-protein kinase ATR (Homo sapiens) (UniProt Q13535). Description: Inhibition of human recombinant ATR at 500 nM in presence of ATP by radiometric assay relative to control. In short, it runs like this: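 Panel of 327 recombinant human kinases, each assayed in vitro by radiometric activity assay in duplicate at a single inhibitor concentration per compound, chosen with reference to its ULK1 inhibition. Activity remaining was expressed as percent of vehicle control, and percent inhibition was calculated as 100 minus percent activity remaining.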
Sequence of Serine/threonine-protein kinase ATR (Homo sapiens) (Q13535 whole entry, looked up): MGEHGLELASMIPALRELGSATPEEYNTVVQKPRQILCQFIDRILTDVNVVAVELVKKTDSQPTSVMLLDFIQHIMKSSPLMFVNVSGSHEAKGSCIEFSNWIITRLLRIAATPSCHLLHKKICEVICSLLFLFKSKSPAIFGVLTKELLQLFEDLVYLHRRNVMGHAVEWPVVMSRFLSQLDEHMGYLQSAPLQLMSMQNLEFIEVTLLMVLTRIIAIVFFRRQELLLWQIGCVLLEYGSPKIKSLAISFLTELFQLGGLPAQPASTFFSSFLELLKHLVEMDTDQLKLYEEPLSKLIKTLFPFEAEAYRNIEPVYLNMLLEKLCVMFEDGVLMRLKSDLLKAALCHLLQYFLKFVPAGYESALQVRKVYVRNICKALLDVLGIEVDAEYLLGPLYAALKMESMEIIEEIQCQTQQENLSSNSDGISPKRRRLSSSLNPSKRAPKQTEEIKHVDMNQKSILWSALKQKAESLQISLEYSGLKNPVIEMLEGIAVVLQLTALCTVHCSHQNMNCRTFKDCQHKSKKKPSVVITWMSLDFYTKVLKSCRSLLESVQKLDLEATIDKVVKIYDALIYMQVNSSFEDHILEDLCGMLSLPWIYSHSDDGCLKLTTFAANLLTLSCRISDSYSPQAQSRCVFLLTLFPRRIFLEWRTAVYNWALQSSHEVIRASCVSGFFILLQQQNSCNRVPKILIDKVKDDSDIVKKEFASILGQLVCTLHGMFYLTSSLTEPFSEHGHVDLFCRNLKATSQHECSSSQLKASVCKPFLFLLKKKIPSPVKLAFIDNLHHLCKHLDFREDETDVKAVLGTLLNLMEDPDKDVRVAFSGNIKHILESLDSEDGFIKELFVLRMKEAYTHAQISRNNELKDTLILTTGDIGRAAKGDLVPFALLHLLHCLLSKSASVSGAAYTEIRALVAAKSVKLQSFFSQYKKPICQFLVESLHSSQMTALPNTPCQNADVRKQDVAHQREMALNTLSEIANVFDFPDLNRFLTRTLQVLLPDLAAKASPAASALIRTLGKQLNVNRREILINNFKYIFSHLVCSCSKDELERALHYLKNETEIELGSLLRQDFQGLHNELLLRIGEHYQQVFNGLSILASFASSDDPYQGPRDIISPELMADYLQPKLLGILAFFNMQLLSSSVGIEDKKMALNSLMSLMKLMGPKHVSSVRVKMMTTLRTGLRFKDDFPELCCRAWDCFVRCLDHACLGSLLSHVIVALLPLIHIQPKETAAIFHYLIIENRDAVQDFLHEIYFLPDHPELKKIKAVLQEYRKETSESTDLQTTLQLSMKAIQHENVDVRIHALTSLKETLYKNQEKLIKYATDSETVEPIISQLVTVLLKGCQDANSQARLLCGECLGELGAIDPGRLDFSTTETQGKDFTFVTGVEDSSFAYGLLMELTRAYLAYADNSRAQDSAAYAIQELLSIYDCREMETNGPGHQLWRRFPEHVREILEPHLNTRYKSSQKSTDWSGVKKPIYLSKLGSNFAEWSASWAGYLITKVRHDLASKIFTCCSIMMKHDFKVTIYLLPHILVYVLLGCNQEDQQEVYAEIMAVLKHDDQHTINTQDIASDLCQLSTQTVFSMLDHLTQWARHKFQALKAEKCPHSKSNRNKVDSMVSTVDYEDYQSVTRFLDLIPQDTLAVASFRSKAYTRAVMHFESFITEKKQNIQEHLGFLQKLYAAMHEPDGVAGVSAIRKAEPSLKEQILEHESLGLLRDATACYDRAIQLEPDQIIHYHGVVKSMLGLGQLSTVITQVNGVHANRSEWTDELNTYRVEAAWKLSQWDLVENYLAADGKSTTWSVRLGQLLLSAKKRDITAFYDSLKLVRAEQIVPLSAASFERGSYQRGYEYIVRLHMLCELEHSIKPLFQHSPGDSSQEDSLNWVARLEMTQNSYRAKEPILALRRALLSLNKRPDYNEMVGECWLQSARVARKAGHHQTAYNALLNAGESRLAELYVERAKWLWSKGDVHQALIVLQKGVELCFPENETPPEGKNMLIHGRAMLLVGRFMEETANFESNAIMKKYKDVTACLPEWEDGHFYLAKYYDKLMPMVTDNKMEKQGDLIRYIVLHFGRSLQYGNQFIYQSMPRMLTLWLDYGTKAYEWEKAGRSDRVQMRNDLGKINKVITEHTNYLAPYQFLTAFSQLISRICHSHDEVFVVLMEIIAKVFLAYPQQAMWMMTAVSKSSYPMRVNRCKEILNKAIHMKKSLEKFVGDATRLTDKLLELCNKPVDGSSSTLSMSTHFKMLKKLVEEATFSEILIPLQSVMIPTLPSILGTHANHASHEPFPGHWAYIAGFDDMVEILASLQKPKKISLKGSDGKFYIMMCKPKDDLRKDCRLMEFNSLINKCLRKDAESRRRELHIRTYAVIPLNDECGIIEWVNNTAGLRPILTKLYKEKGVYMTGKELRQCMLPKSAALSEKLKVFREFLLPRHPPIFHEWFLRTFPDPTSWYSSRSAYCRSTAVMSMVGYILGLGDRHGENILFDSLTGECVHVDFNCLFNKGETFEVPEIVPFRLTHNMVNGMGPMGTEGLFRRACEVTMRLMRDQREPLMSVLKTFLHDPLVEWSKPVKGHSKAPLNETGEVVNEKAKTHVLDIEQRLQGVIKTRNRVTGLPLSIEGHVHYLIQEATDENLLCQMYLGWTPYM

Experiment [4] addresses Mitogen-activated protein kinase 1 (Homo sapiens) (UniProt P28482). Description: Inhibition of human recombinant Erk2 at 500 nM related to control ULK1.
The target of experiment [5] is T1, Serine/threonine-protein kinase Nek1 (Homo sapiens) (UniProt Q96PY6).
T1 sequence (whole entry): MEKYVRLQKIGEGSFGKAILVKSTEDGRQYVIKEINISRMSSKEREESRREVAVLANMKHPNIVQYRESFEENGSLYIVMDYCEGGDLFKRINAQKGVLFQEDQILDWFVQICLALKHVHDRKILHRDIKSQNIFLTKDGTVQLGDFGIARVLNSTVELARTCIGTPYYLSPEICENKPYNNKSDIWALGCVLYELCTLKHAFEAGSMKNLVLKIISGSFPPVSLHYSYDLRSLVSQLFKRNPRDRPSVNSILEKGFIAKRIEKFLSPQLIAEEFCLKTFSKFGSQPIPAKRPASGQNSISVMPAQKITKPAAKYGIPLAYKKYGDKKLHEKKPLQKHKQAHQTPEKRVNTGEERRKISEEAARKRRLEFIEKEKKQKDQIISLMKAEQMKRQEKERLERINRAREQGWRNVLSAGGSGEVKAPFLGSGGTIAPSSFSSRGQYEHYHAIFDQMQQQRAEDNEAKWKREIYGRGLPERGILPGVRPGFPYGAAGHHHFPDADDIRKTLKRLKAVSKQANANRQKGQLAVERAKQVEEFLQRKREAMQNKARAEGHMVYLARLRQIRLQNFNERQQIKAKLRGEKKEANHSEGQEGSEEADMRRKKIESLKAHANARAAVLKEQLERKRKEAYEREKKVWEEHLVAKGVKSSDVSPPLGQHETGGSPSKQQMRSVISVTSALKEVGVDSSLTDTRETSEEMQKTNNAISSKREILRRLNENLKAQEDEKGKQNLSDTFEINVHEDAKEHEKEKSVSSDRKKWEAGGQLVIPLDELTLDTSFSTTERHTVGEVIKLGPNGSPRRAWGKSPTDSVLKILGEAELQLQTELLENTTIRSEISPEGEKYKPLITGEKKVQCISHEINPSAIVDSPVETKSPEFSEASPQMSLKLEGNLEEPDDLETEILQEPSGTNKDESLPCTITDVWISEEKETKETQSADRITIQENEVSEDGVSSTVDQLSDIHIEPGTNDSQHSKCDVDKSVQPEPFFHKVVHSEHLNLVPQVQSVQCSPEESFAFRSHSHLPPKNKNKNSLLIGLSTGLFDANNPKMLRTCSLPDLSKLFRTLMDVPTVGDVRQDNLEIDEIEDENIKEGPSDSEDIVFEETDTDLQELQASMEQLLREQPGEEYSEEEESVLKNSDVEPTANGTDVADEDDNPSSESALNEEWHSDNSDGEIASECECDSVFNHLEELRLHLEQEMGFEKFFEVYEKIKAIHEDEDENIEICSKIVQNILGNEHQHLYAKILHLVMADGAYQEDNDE
The experiment in a line: Inhibition of human recombinant NEK1 at 500 nM in presence of ATP by radiometric assay relative to control.

For experiment [6], the target named is T2, Serine/threonine-protein kinase D3 (Homo sapiens) (UniProt O94806).
T2 sequence (whole entry): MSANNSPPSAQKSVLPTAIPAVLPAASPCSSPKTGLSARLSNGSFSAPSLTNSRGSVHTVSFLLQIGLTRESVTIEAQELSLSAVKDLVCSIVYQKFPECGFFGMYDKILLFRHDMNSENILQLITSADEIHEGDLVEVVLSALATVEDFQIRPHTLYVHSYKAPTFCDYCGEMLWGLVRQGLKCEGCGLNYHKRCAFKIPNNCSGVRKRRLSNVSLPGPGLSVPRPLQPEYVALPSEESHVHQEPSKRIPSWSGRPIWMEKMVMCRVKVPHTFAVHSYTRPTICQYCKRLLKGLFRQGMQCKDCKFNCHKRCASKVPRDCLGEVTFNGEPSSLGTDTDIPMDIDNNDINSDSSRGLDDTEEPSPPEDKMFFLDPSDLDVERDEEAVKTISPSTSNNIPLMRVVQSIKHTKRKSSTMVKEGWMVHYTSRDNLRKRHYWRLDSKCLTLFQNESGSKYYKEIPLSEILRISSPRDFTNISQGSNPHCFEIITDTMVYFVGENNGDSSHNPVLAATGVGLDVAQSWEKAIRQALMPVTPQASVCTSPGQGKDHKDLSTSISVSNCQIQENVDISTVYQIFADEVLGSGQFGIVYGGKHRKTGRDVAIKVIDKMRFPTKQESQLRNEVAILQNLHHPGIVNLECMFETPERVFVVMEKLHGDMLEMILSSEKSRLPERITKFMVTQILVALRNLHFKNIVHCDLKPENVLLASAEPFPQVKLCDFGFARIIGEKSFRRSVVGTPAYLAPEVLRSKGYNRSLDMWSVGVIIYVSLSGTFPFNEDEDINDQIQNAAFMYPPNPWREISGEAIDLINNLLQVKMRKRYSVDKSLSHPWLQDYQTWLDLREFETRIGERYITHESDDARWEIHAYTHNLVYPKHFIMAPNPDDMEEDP
The experiment in a line: Inhibition of human recombinant PKD3 at 15 nM in presence of ATP by radiometric assay relative to control.

In experiment [7] the target is Serine/threonine-protein kinase Nek4 (Homo sapiens) (UniProt P51957). The experiment in a line: Inhibition of human recombinant NEK4 at 15 nM related to control ULK1.
Experiment [8] concerns the target Serine/threonine-protein kinase PAK 6 (Homo sapiens) (UniProt Q9NQU5). The experiment in a line: Inhibition of human recombinant PAK6 at 15 nM in presence of ATP by radiometric assay relative to control.

From ChEMBL document CHEMBL5653631, “A Potent and Selective ULK1 Inhibitor Suppresses Autophagy and Sensitizes Cancer Cells to Nutrient Stress” (iScience, 2018) come the findings set out here.

Sequence of Angiopoietin-1 receptor (Homo sapiens) (Q02763 whole entry): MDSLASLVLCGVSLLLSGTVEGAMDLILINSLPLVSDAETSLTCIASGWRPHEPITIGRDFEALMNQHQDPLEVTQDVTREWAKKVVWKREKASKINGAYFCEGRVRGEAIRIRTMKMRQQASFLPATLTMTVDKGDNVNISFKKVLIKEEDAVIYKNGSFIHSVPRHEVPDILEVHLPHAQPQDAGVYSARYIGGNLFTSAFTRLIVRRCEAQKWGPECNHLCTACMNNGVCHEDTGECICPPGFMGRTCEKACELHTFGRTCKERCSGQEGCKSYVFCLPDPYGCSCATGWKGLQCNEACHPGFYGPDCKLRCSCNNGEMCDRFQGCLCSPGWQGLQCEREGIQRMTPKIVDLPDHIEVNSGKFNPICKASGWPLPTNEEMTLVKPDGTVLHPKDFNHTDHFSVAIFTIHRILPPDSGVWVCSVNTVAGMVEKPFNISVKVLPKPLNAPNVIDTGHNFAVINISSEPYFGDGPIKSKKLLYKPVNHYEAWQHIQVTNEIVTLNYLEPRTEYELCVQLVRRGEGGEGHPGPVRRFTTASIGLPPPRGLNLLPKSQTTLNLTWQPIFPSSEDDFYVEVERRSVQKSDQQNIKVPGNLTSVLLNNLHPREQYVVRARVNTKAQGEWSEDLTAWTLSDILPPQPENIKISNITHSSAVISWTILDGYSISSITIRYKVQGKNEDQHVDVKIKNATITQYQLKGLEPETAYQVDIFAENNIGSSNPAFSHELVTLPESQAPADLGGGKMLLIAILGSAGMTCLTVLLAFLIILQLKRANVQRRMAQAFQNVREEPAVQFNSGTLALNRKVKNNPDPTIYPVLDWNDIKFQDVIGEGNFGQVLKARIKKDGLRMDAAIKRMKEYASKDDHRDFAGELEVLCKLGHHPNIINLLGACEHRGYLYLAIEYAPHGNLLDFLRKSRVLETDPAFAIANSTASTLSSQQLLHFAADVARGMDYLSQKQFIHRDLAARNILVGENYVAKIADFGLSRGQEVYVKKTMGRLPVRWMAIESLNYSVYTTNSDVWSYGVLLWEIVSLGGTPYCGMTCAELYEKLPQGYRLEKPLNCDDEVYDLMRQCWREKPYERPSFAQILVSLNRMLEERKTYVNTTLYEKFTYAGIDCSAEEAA
Sequence of Mitogen-activated protein kinase 1 (Homo sapiens) (P28482 whole entry): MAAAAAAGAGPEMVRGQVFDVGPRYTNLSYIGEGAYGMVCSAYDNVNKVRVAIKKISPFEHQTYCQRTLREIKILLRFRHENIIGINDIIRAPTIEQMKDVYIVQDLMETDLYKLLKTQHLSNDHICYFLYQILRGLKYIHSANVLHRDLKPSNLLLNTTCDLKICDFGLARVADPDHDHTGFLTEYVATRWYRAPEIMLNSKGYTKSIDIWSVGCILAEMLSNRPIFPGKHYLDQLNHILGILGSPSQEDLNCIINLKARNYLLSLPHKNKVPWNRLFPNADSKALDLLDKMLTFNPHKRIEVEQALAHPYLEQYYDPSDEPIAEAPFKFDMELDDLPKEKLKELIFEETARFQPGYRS
Sequence of Mitogen-activated protein kinase kinase kinase 20 (Homo sapiens) (Q9NYL2 2-800 limits assumed): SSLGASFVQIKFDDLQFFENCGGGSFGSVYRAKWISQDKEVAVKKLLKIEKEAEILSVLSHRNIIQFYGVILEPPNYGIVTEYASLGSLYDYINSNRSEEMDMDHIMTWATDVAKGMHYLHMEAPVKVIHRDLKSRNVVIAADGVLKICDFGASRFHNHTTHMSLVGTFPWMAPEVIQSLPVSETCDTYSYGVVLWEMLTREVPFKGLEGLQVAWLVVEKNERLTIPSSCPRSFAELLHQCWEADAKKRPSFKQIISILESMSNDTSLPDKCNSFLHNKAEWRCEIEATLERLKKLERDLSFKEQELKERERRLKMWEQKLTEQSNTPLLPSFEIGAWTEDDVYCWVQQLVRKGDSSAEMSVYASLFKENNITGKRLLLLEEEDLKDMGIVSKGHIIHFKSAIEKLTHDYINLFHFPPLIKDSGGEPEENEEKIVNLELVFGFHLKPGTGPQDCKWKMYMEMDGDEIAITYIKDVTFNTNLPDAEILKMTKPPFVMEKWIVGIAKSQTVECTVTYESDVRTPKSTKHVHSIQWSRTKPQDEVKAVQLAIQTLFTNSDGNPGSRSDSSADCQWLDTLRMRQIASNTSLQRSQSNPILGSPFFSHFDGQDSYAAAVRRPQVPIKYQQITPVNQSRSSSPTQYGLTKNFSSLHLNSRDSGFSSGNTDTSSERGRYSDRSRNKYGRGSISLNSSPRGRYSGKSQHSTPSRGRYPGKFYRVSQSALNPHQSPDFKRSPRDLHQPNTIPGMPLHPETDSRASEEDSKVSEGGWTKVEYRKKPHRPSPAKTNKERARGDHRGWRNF

Turning to `O=C(N[C@@H](C1CC1)C(F)(F)F)c1cc(-c2cnn3cc(-c4ccc(F)cc4)cnc23)cs1`, the fold change (FC) in experiment [1] was 0.

Turning to `CNC(=O)c1ccccc1Oc1nc(Nc2cc(OC)c(OC)c(OC)c2)ncc1Br`, the inhibition was found to be 1% in experiment [2], 0% in experiment [3] and 8% in experiment [5]. The fold change (FC) in experiment [4] was 0.

Regarding `CC(C)[C@H](NC(=O)c1cc(-c2cnn3cc(-c4ccc(OCCN5CCCCC5)cc4)cnc23)cs1)C(F)(F)F`, the values for the inhibition in experiment [6] and in experiment [8] were 7% and 0%, respectively. Moreover, the fold change (FC) in experiment [7] was 0.07.

As usually defined, the inhibition is the drop in the measured response relative to a control, in per cent.
